ChEMBL document CHEMBL1143654, “Enhancement of aqueous solubility and stability employing a trans acetate axis in trans planar amine platinum compounds while maintaining the biological profile” (J Med Chem, 2005)

How the values were obtained:
[1] = Hydrolysis rate constant of the compound; format: ADME
41M [2] = experiment: Concentration required to inhibit growth of the human ovarian cancer 41M cells by 50% after 96h exposure; format: functional, cell-based
41M [3] = experiment: Resistance factor was determined as ratio of resistance to that of sensitivity of 41M cells after 96h exposure to compound; format: functional, cell-based; details: Homo sapiens
CH1 [4] = experiment: Resistance factor was determined as ratio of resistance to that of sensitivity of CH1 cells after 96h exposure to compound; format: functional, cell-based; details: Homo sapiens
[5] = Acid dissociation constant pKa2; format: physicochemical
Method in brief: (§1)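 Potentiometric titration of 10^-3 M solutions of trans-[Pt(OH)₂(L)(L')], made from the corresponding dinitrato compounds, with standardized NaOH (9.5×10^-4 M); pKa values were taken from the pH titration curves.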

[6] = Solubility in water by sequential addition; format: physicochemical
Method in brief: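 Water was added to the compound in sequential portions, with 15 min agitation after each addition. Solubility was taken as the point at which the solution was no longer clear.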

A2780 [7] = experiment: Concentration required to inhibit growth of the human ovarian cancer A2780 cells by 50% after 96h exposure; format: functional, cell-based
[8] = Acid dissociation constant pKa1; format: physicochemical; method in brief: as §1
CH1 [9] = experiment: Concentration required to inhibit growth of the human ovarian cancer CH1 cells by 50% after 96h exposure; format: functional, cell-based
A2780 [10] = experiment: Resistance factor was determined as ratio of resistance to that of sensitivity of A2780 cells after 96h exposure to compound; format: functional, cell-based; details: Homo sapiens

| Substance | k1 [1] [s⁻¹] | S [6] [mg/mL] | IC50 (41M [2]) [µM] | RF (41M [3]) | RF (CH1 [4]) | other results |
| --- | --- | --- | --- | --- | --- | --- |
| CARBOPLATIN | < 1e-08 | – | – | – | – | – |
| CISPLATIN [listing 2 of 2 here] | – | – | – | 6.1 | 6.7 | – |
| trans-[Pt(OAc)2(NH3)(iquin)] [listing 2 of 2 here] | – | – | – | 0.26 | 0.37 | RF (A2780 [10]): 1.69 |
| trans-[Pt(OAc)2(NH3)(quin)] [listing 2 of 2 here] | – | – | – | 1 | 0.48 | RF (A2780 [10]): 1.46 |
| trans-[Pt(OAc)2(py)2] [listing 2 of 2 here] | – | – | – | 0.32 | 0.22 | RF (A2780 [10]): 0.9 |

Further lines, with some results ahead:

| k1 [1] [s⁻¹] | S [6] [mg/mL] | Substance | IC50 (41M [2]) [µM] | RF (41M [3]) | RF (CH1 [4]) | other results |
| --- | --- | --- | --- | --- | --- | --- |
| 0.0000518 | – | CISPLATIN [listing 1 of 2 here] | 1.4 | – | – | – |
| 0.00019 | – | TRANSPLATIN | – | – | – | – |
| 0.000065 | – | [PtCl(dien)] | – | – | – | – |
| – | 21 | trans-[Pt(OAc)2(NH3)2] | – | – | – | pKa [5]: 7.08 |
| 7.4e-07 | 5.2 | trans-[Pt(OAc)2(NH3)(iquin)] [listing 1 of 2 here] | 22 | – | – | pKa [5]: 6.92; IC50 (A2780 [7]): 13 µM; pKa [8]: 3.78; IC50 (CH1 [9]): 20 µM |
| 3.7e-07 | 1.6 | trans-[Pt(OAc)2(NH3)(quin)] [listing 1 of 2 here] | 22 | – | – | IC50 (A2780 [7]): 13 µM; IC50 (CH1 [9]): 17 µM |
| 3.2e-07 | 15 | trans-[Pt(OAc)2(py)2] [listing 1 of 2 here] | 14 | – | – | IC50 (A2780 [7]): 12.8 µM; IC50 (CH1 [9]): 19 µM |
